Compounds with a hit are over-represented: about 0.72% of the library has one in this group of screens.
bIAP inhibitor: bovine intestinal alkaline phosphatase inhibitors, primary screen, selectivity assay for TNAP inhibitor project, biochemical, bovine IAP, CDP-star luminescence; purified bovine IAP, 30 min; inhibition, % at 20 µM; 190,000 tested, under 10 active;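 active = over 50% inhibition of intestinal alkaline phosphatase at 20 µM in the single-dose screen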
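Incubation: 30 min reaction at room temperature / Material: purified bovine intestinal alkaline phosphatase (IAP) enzyme / Input: enzyme at 1/65,000,000 dilution / Dosing: 20 µM single dose / Signal: CDP-star luminescence signal / Reagent: CDP-star chemiluminescent phosphatase substrate, 30 µM final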
hIAP inh: human IAP inhibitors, primary screen, biochemical, luminescence, uHTS | Intestinal-type alkaline phosphatase (Homo sapiens), P09923 | purified IAP, CDP-Star luminescence, 30 min | inhibition, % at 10 µM | 330,000 tested, 0.12% active | AID 2544, 2010;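 active = inhibition reaching a set limit with compound at 10 µM in the primary screen, cut at about 35% in these data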
Target sequence (P09923 whole entry, looked up): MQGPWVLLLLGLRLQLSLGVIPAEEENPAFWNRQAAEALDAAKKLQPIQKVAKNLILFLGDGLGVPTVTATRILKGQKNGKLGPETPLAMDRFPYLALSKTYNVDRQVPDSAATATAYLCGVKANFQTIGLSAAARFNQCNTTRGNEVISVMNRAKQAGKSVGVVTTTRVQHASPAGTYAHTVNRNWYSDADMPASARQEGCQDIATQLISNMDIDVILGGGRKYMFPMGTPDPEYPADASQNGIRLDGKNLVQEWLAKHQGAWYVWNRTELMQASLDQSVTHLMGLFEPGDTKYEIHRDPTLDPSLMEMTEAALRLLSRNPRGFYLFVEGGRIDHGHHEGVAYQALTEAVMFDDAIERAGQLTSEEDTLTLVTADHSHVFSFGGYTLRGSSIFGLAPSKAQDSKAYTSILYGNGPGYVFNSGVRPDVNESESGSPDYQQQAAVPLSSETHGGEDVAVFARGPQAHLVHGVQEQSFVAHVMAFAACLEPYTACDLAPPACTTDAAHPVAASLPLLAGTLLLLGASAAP
hIAP act: human IAP activators, primary screen, biochemical, luminescence, uHTS; Intestinal-type alkaline phosphatase (Homo sapiens), P09923; purified human IAP, CDP-Star luminescence, 30 min; hits give high values; 1 = vehicle-only enzyme, 0 = enzyme-free background; activation factor at 10 µM; 330,000 tested, 0.16% active;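 active = activation factor of the enzyme at least 2-fold when tested at 20 µM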
bIAP act: bovine intestinal alkaline phosphatase activators, primary screen, biochemical, bovine IAP, CDP-star luminescence; purified bovine IAP, 30 min; hits give high values; fold of DMSO-control signal, blank-subtracted; 200,000 tested, 0.17% active; AID 1016, 2008; alkaline phosphatase, intestinal [Bos taurus]; activation factor at 20 µM;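 active = activation factor of 2 or more at 20 µM, a signal rise over negative controls twice the positive control's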
mIAP inh: inhibitors of mouse IAP, primary screen, biochemical, luminescence, uHTS. purified mouse IAP, CDP-Star luminescence, 30 min. inhibition, % at 10 µM. 330,000 tested, 0.2% active. AID 2806, 2010;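 active = inhibition of at least 40% at 10 µM in the primary screen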
mIAP act: activators of mouse IAP, primary screen, biochemical, luminescence, uHTS. muIAP, CDP-Star luminescence, 30 min; hits give high values; 1 = vehicle-only enzyme signal, 0 = enzyme-free wells. 330,000 tested, 0.24% active. intestinal alkaline phosphatase [Mus musculus]. activation factor at 10 µM. AID 2805, 2010;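 active = activation factor of at least 2 at 20 µM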
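Assay system: mouse IAP enzyme / Compound: DMSO-dissolved test compounds / Timing: 30 min, room temperature / Measured by: luminescence from enzymatic CDP-Star hydrolysis / Control set: DMSO-only wells, enzyme-free buffer wells as negative control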
hIAP act confirm: human IAP activators, confirmation, biochemical, luminescence, single concentration, uHTS hits; shares compounds with hIAP act; purified IAP, CDP-Star luminescence, 30 min; hits give low values; AID 434926, 2010; 880 tested, 10% active; activation (%Activity, negative = activation), % at 8.3 µM;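 active = at least twofold enzyme activation in any of six single-dose repeats, which the averaged readout prints as negative percent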
Of the large screens only hits and unclear results are named; the others gave an inactive call (follow-up assays come after a bar, where shown).

COc1ccc(C(=O)NC(=S)NNC(=O)c2ccc(NC(C)=O)cc2)cc1Br	hIAP act 2.1 | hIAP act confirm inactive
Cc1ccc(/C=C2\SC(=S)N(C3CCS(=O)(=O)C3)C2=O)o1 (stereo unspecified)	none
S=C(NCCSCc1c(Cl)cccc1Cl)Nc1ccccc1	mIAP act 2.5
c1ccc(-c2cc3c(ccc4nonc43)nn2)cc1	none
Cc1ccc(-n2ncc3c(NNC(=O)Cc4ccccc4)ncnc32)cc1	hIAP act 2.21 | hIAP act confirm inactive
Cn1nc(C(=O)NNC(=O)CCOc2ccc(C(C)(C)C)cc2)c2ccccc2c1=O	hIAP act 2.1 (no result: bIAP inhibitor, bIAP act) | hIAP act confirm inactive
CCC(=O)Nc1ccc(NCc2cccs2)cc1	none (no result: bIAP inhibitor, bIAP act)
CC(C)(C)c1cccc(C2(O)C(=O)c3ccccc3C2=O)c1O	hIAP inh 58 (no result: bIAP inhibitor, bIAP act) | hIAP act confirm inactive
Cc1ccc(NC(=O)c2ccncc2)cc1[N+](=O)[O-]	hIAP act 2.1 | hIAP act confirm inactive
O=C(N/N=C/c1ccc(O)c(O)c1)c1cc(-c2ccccc2)nc2ccccc12	hIAP inh 77.6 (no result: bIAP inhibitor, bIAP act) | hIAP act confirm inactive
Cc1cccc(C)c1Nc1ncnc(N)c1[N+](=O)[O-]	none
CCC1C(=O)N=C(SCC(=O)Nc2nc3ccccc3s2)NC1=O (stereo unspecified)	none
COc1cc(C(=O)NCC(=O)N/N=C/c2ccc(-c3ccc([N+](=O)[O-])cc3)o2)cc(OC)c1OC	hIAP inh 36 (no result: bIAP inhibitor, bIAP act) | hIAP act confirm inactive
COCCNC(=S)N=Nc1c(O)[nH]c2ccc([N+](=O)[O-])cc12	hIAP act 2.41 (no result: bIAP inhibitor, bIAP act) | hIAP act confirm inactive
O=C(NC1=NN(c2ccccc2)CC1)Nc1ccccc1F	none (no result: bIAP inhibitor, bIAP act)
CCCCOc1cccc(C2/C(=C(\O)c3ccc4c(c3)OCCO4)C(=O)C(=O)N2CCN2CCOCC2)c1 (stereo unspecified)	hIAP inh 42 (no result: bIAP inhibitor, bIAP act) | hIAP act confirm -91
O=C(Cc1ccc(Br)cc1)OCC(=O)N1CCc2ccccc2C1	none
CC(C)C(=O)NC(=S)Nc1ccccc1C(=O)Nc1ccccc1	hIAP act 2.65 | hIAP act confirm -107.6
COc1cc(OC)cc(-c2c(-c3ccc(C(C)=O)cc3)c3cc(-c4cccc5[nH]ccc45)ccc3n2C)c1	none (no result: bIAP inhibitor, bIAP act)
CC(C)(C)OC(=O)NCCCC[C@H](NC(=O)c1nc[nH]c1C(=O)NCc1ccccc1)C(=O)OC(C)(C)C	none
CCOC(=O)c1ccc(Oc2cn[nH]c2-c2ccc(OCC(=O)NN)cc2O)cc1	hIAP act 2.36 (no result: bIAP inhibitor, bIAP act) | hIAP act confirm inactive
O=C1CC(c2ccccc2)n2nc(NC(=O)c3ccccn3)nc2N1 (stereo unspecified)	hIAP act 2.4 | hIAP act confirm inactive
N/C(=N\OC(=O)c1ccc([N+](=O)[O-])cc1)c1cccnc1	none
Cc1ccc2c(c1)Oc1ccc([N+](=O)[O-])cc1C(=O)N2	hIAP act 2.4 | hIAP act confirm inactive
C#Cc1cccc(NC(=O)c2ccc3c(c2)C(=O)N(Cc2cccnc2)C3=O)c1	none (no result: bIAP inhibitor, bIAP act)
O=C(COc1ccc2c3c(c(=O)oc2c1)CCCC3)N1CCN(c2ccccc2)CC1	hIAP inh 37 (no result: bIAP inhibitor, bIAP act) | hIAP act confirm inactive
CC(=O)NNc1ncnc2c1cnn2-c1ccccc1	hIAP act 3.04 | hIAP act confirm inactive
c1ccc(Nc2ccnc(Nc3ccccc3)n2)cc1	hIAP act 2.77 (no result: bIAP inhibitor, bIAP act) | hIAP act confirm -43.5
O=C(NC(=S)NCc1ccccc1)c1cccs1	hIAP inh 40 (no result: bIAP inhibitor, bIAP act) | hIAP act confirm inactive
Cc1nn(CSc2c(F)c(F)c(F)c(F)c2F)c(C)c1[N+](=O)[O-]	none (no result: bIAP inhibitor, bIAP act)
Cc1ccc(C)c(OCCC(=O)Nc2cc(S(=O)(=O)N3CCCCC3)ccc2C)c1	none (no result: bIAP inhibitor, bIAP act)
CCc1ccc(NC(=S)NC2CC3CCC(C2)N3Cc2ccco2)cc1 (stereo unspecified)	none
CS(=O)(=O)c1nc([N+](=O)[O-])nn1CCCc1ccccc1	none (no result: bIAP inhibitor, bIAP act)
CCC(=O)OCCNc1cc(SCCC(=O)OC)c2nonc2c1[N+](=O)[O-]	none
CCOC(=O)/C(O)=C(\C#N)c1nc2ccccc2[nH]1	none
O=C(CCC1CCCCC1)Nc1nccs1	none
COc1ccc(-c2c(C)n([O-])c3c([n+]2=O)CCCC3)cc1	hIAP act 2.22 | hIAP act confirm inactive
COc1ccc(CC2CC(=O)N(c3ccc(C)cc3)C2=O)cc1 (stereo unspecified)	hIAP act 2.1 (no result: bIAP inhibitor, bIAP act) | hIAP act confirm inactive
COc1ccc(NC(=S)NNC(=O)c2nnn(-c3ccccc3)c2C)cc1	hIAP act 2.1 | hIAP act confirm inactive
COc1cccc(/C=N/NC(=O)CNC(=O)/C=C\c2ccccc2)c1O	hIAP act 2.42 (no result: bIAP inhibitor, bIAP act) | hIAP act confirm inactive
Cn1c(COc2ccc([N+](=O)[O-])cc2)nnc1SCC(=O)NCC1CCCO1 (stereo unspecified)	none (no result: bIAP inhibitor, bIAP act)
Cc1cc(NS(=O)(=O)c2ccc(NC(=O)C(C)Oc3ccc4c(C)cc(=O)oc4c3)cc2)no1 (stereo unspecified)	hIAP act 2.62 | hIAP act confirm inactive
Cc1oc(-c2ccccc2Cl)nc1CS(=O)CC(=O)NCc1ccc2c(c1)OCO2 (stereo unspecified)	none (no result: bIAP inhibitor, bIAP act)
CCOC(=O)c1sc(NC(=O)Nc2ccccc2Cl)cc1C	mIAP act 3.2
O=C(N/N=C/c1ccc2cccnc2c1)c1nc2ccccc2c(=O)[nH]1	hIAP act 2.7 (no result: bIAP inhibitor, bIAP act) | hIAP act confirm -193
Cc1ccc(-c2cc(C(=O)N3CCc4ccccc4C3)[nH]n2)cc1C	hIAP act 2.5 (no result: bIAP inhibitor, bIAP act) | hIAP act confirm inactive
CCOC(=O)CN1NC2(CCCCCCC2)NC1=S	none (no result: bIAP inhibitor, bIAP act)
Nc1cccc2cnccc12	none
Nc1nnnn1/N=C/c1ccco1	none
O=C(C1CCN(C2CC(=O)N(c3cccc(Cl)c3)C2=O)CC1)N1CCCC1 (stereo unspecified)	hIAP act 2.9 | hIAP act confirm inactive
Cc1ccc(NC(=O)Nc2ccc(F)cc2)cc1Cl	mIAP act 2.03
CC1(C)Cc2nc3nc(SCC(=O)Nc4ccccc4)nc(N)c3cc2CO1	none
Cc1ccccc1CNC(=O)c1ccccc1N	hIAP inh 36 | hIAP act confirm inactive
COc1ccc2c(c1OC)C(=O)OC2N1C(=O)CC[C@H]1C(=O)Nc1ccc2c(c1)OCO2 (stereo partly specified)	none (no result: bIAP inhibitor, bIAP act)
Clc1ccc(-c2nc(-c3ccccn3)no2)cc1Cl	hIAP act 2.1 | hIAP act confirm inactive
